PubChem BioAssay AID1656 (Sanford-Burnham Center for Chemical Genomics, 2009)
In all, about 240,000 compounds went through this assay and about 950 (0.4%) were called active.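 How the source made its calls: active means lipid droplet intensity inhibited by at least 50%, with more than 500 cells counted; inconclusive means wells with under 300 cells, treated as cytotoxic; inactive means the rest.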 Many of the other results were omitted from the sample, so actives are more common in it than they were.

Experiment: inhibitors of hepatocyte lipid droplet formation, primary screen, imaging, high-throughput imaging, BODIPY stain (AID 1656);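 on cell count: cells counted across two imaged fields per well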
Settings: AML12 mouse hepatocytes, oleate lipid droplets, at 6.5 µM; cell count: measured here: cell count, cytotoxicity flag; inhibition: stronger effect = higher value
Method in brief: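 Assay system: AML12 hepatocytes (mouse) / Also added: 100 µM oleic acid challenge / Times: overnight treatment with compound plus oleate / Detection: high-content imaging of BODIPY-stained droplets and DAPI nuclei / Evaluation: % inhibition of lipid droplet signal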
In the case of `CN1CCN(CCNC(=O)Nc2ccccc2[N+](=O)[O-])CC1`, the cell count is reported as 440 cells and the inhibition is reported as 10.2% (inactive). For `Cc1ccc(O)c(/C=N/NC(=O)COc2ccc3c(C)cc(=O)oc3c2)c1`, the cell count was 786 cells and the inhibition was -1.7% (inactive). With `O=C(Cn1cnc2cc([N+](=O)[O-])ccc2c1=O)NC(=O)NCc1ccccc1` the cell count was 618 cells and the inhibition was -1% (inactive). In the case of `Cc1cc(N2CCN(c3ccccc3)CC2)nc(N2CCOCC2)n1`, the cell count is reported as 649 cells and the inhibition is reported as -5.7% (inactive). With `COc1ccc(NC(=O)NCCN2CCN(c3ccc(C)cc3)CC2)c(Cl)c1` the cell count was 800 cells and the inhibition was -0.4% (inactive). With `O=C(C1CCCN(S(=O)(=O)c2ccc([N+](=O)[O-])cc2)C1)N1CCCCC1` (centres undefined) the cell count was 814 cells and the inhibition was 0.4% (inactive). With `Cc1c2cnn(CC(=O)NCCCN3CC(C)CC(C)C3)c(=O)c2c(C)n1Cc1ccc(Cl)cc1` (centres undefined) the cell count was 643 cells and the inhibition was -27.4% (inactive). For `COCn1c(C(O)c2ccccc2)cc2ccccc21` (centres undefined), the cell count was 813 cells and the inhibition was -9.2% (inactive). With `O=C(N/C(=C\c1ccc([N+](=O)[O-])cc1)C(=O)N1CCOCC1)c1cccc(Br)c1` the cell count was 652 cells and the inhibition was -42.9% (inactive). With `Cc1cc(C(C)(C)C)n2nc(C)c(-c3ccccc3)c2n1` the cell count was 401 cells and the inhibition was 2% (inactive). For `CCOc1cc(NC(=O)Nc2ccccc2)c(OCC)cc1NC(=O)CC`, the cell count was 783 cells and the inhibition was 4.2% (inactive). With `CC(NC(=O)c1ccccc1C(=O)O)c1ccc(-n2ccnc2)cc1` (centres undefined) the cell count was 807 cells and the inhibition was 2.2% (inactive). For `O=C(c1ccc(F)cc1)N1CCCC(C(=O)N2CCCCC2)C1` (centres undefined), the cell count was 708 cells and the inhibition was -8.5% (inactive). For `Cc1cc(C(=O)Cn2cnc3cc([N+](=O)[O-])ccc3c2=O)c(C)n1CC1CCCO1` (centres undefined), the cell count was 680 cells and the inhibition was -0.6% (inactive). With `COc1cccc(Cn2cc(/C=N/NC(=O)c3cc(O)cc(O)c3)c3ccccc32)c1` the cell count was 740 cells and the inhibition was -2.5% (inactive). With `CCCCN(CCCC)CCCNC(=O)CN1C(=O)COc2ccc(S(=O)(=O)N3CCC(C)CC3)cc21` the cell count was 789 cells and the inhibition was 10.1% (inactive). For `CCCN(CCC)c1ccc(C(O)c2nnc(-c3ccccc3)o2)cc1` (centres undefined), the cell count was 691 cells and the inhibition was 69.3% (active). In the case of `CC(NC(=O)c1cccc2ccccc12)c1ccc2c(c1)CCCC2` (centres undefined), the cell count is reported as 688 cells and the inhibition is reported as 57.9% (active). In the case of `COc1cccc(NC(=O)CN(C)C(=O)c2ccccc2CCc2ccccc2)c1`, the cell count is reported as 836 cells and the inhibition is reported as -9.7% (inactive). In the case of `CC(C)c1nc(SCC(=O)Nc2cccc(C(=O)O)c2)c2c3c(sc2n1)CCCC3`, the cell count is reported as 835 cells and the inhibition is reported as -26% (inactive). For `Cc1cc(N2CCCC2)n2nc(C)c(-c3ccccc3)c2n1`, the cell count was 697 cells and the inhibition was 51.4% (active). In the case of `CCOc1ccccc1NC(=S)N1CCN(c2cccc(C)c2C)CC1`, the cell count is reported as 777 cells and the inhibition is reported as -21% (inactive).
